For assay [1], the target named is Glutamate NMDA receptor; GRIN1/GRIN2B (Homo sapiens, UniProt Q05586+Q13224). Kind of assay: Displacement of [3H]-ifenprodil from GluN1a/GluN2B (unknown origin) expressed in L(tk-) cell membranes after 120 mins by scintillation counting analysis. In general terms: Loss of bound radioactivity is the signal in a displacement assay; it reports binding, not function.

For another assay, the species on record is Sus scrofa. The assay is described as follows: Displacement of [3H]-(+)-MK-801 from PCP binding site of NMDA receptor in pig brain cortex membranes at 1 uM after 120 mins by solid scintillation counting relative to control. The assay is classed as cell membranes. The method, boiled down:
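Single 1 µM test concentration: inhibition (%) of 2 nM [3H]-(+)-MK-801 binding to pig brain cortex membranes (about 100 µg protein). Buffer was 5 mM TRIS/1 mM EDTA, pH 7.5, at rt. Nonspecific binding defined with 10 µM unlabeled (+)-MK-801. Bound radioactivity collected by filtration and counted by solid scintillation.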

Assay [2] can be described thus: Displacement of [3H]-(+)-MK-801 from PCP binding site of NMDA receptor in pig brain cortex membranes after 120 mins by solid scintillation counting. It counts as cell membranes, Sus scrofa. The method, boiled down: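 Pig brain cortex membranes (about 100 µg protein) incubated with 2 nM [3H]-(+)-MK-801 and test compound at 10^-5 to 10^-9 mol/L (final) in 5 mM TRIS/1 mM EDTA, pH 7.5, at rt with shaking. Nonspecific binding defined with 10 µM unlabeled (+)-MK-801. Filtration, melted solid scintillator, [3H] counting. Duplicates. IC50 by non-linear regression, converted to Ki via Cheng-Prusoff (Kd 2.26 nM). Mean ± SEM of three experiments.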

Assay [3] has as its target Sigma non-opioid intracellular receptor 1 (Cavia porcellus, UniProt Q60492). The assay is described as follows: Displacement of [3H]-(+)-pentazocine from sigma1 receptor in guinea pig brain cortex membrane after 120 mins by scintillation counting method. It counts as cell membranes.
The target in assay [4] is T1, Sigma intracellular receptor 2 (Rattus norvegicus, UniProt Q5U3Y7).
T1 sequence (Q5U3Y7 whole entry): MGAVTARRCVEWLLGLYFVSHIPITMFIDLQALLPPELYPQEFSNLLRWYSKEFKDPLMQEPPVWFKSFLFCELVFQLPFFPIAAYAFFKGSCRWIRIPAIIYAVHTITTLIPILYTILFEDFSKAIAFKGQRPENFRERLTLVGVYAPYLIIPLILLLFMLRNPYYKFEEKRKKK
Kind of assay: Displacement of [3H]-di-o-tolylguanidine from sigma2 receptor in rat liver membranes incubated for 120 mins by scintillation counting method. The assay is classed as cell membranes, Membrane.

Sequence of Glutamate NMDA receptor; GRIN1/GRIN2B (Q13224 whole entry, other chains not shown): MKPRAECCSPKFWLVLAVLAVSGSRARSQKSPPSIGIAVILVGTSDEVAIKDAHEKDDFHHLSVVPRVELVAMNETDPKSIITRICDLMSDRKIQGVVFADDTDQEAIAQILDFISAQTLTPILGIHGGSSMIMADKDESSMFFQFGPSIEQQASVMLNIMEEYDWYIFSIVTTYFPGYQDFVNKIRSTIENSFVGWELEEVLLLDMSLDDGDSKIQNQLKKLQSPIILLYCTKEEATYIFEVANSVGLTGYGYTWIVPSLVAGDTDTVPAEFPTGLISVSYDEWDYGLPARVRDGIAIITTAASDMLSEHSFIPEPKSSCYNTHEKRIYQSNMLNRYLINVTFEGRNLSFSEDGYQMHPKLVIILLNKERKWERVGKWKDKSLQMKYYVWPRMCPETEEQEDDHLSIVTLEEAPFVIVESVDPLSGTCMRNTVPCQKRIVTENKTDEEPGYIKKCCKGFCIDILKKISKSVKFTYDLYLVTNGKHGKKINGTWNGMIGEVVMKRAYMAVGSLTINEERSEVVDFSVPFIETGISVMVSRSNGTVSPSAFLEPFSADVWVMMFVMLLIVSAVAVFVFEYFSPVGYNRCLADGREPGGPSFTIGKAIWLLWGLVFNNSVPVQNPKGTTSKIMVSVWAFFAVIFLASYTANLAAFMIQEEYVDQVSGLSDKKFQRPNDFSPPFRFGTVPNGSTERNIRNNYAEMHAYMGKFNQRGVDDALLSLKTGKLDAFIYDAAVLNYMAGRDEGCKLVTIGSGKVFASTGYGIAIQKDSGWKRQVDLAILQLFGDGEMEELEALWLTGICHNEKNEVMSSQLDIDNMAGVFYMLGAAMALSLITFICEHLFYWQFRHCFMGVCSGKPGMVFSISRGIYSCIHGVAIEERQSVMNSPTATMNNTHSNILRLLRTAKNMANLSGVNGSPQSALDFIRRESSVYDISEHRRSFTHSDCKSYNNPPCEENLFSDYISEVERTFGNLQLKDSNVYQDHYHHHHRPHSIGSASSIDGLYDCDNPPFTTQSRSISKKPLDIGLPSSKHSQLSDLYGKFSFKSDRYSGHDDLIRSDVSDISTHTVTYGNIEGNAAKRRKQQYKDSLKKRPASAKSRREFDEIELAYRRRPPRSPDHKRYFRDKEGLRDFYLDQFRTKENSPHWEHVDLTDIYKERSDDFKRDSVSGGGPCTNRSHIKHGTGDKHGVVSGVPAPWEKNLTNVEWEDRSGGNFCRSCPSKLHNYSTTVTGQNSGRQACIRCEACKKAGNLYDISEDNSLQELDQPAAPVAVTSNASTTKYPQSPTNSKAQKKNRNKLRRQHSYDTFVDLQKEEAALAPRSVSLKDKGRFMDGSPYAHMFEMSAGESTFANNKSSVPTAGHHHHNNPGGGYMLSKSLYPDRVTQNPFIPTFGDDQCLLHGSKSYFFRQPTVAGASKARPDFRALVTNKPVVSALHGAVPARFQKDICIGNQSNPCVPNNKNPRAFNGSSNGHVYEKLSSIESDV
Sequence of Sigma non-opioid intracellular receptor 1 (Q60492 whole entry): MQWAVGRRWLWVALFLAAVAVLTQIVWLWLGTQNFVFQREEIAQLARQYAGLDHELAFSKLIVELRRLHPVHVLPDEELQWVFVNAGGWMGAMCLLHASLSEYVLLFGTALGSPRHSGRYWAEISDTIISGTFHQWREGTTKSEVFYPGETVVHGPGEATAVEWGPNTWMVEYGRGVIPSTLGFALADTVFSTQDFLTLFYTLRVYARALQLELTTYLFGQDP

The term Ki denotes the equilibrium dissociation constant of an inhibitor or competing ligand from its target. Low readings indicate higher affinity, high ones lower affinity. In general, inhibition refers to the percentage by which the read-out fell short of the control. Low readings indicate little suppression, high ones strong suppression. As usually defined, the IC50 is the concentration at which inhibition is half-maximal. Low readings indicate inhibition by little substance, high ones a need for much substance. As for `CN(CCCCc1ccccc1)C1CCc2cccnc2CC1` (stereo not given), the Ki in assay [1] was 477 nM; in assay [3], 263 nM; in assay [4], 115 nM. In the assay filed under Sus scrofa, this molecule registered an inhibition of 5%. In addition, the IC50 in assay [2] is over 1000 nM.

`CN(CCCc1ccccc1)C1CCc2cccnc2CC1` (stereo not given): the Ki in assay [1] came to 445 nM; in assay [3], 261 nM; in assay [4], 68 nM. The same molecule yielded an inhibition in the assay listed under Sus scrofa of 0%. In addition, the IC50 in assay [2] was over 1000 nM.

With `c1ccc(CCCNC2CCc3cccnc3CC2)cc1` (stereo not given), the values for the Ki in assay [1], in assay [3] and in assay [4] were 302 nM, 992 nM and 276 nM, respectively. The same molecule displayed an inhibition in the assay filed under Sus scrofa of 10%. For the same molecule, the IC50 in assay [2] is over 1000 nM.

On to `c1ccc(CNC2CCc3cccnc3CC2)cc1` (stereo not given), for which the values for the Ki in assay [1], in assay [3] and in assay [4] were over 1000 nM, 942 nM and 490 nM, respectively. In the assay filed under Sus scrofa, this molecule yielded an inhibition of 0%. The IC50 in assay [2] is over 1000 nM.

In the case of `c1ccc(CCCCNC2CCc3cccnc3CC2)cc1` (stereo not given), the Ki amounted to 149 nM in assay [1], 214 nM in assay [3] and 68 nM in assay [4]. Also, the inhibition in the assay listed under Sus scrofa stood at 8%. In assay [2], this molecule came in with an IC50 of over 1000 nM.

These data come from ChEMBL document CHEMBL4270606, “Pyridine bioisosteres of potent GluN2B subunit containing NMDA receptor antagonists with benzo[7]annulene scaffold” (Eur J Med Chem, 2018).
